Mcl1 Noxa PPI = disrupts binding of human Mcl-1 to Noxa peptide. Q07820. TR-FRET Mcl-1/Noxa peptide binding, 2 h. inhibition, % at 21.7 µM. 1.5% of 220,000 active. AID 1022;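 active = compounds that cut the protein-peptide binding signal by more than 50% relative to plate controls in a single-dose test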;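 note: His-tagged Mcl-1 with rhodamine Noxa BH3 peptide and terbium anti-His antibody; 0% = Mcl-1 plus Noxa peptide wells and 100% = peptide-only wells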
Target sequence (Q07820 whole entry, looked up): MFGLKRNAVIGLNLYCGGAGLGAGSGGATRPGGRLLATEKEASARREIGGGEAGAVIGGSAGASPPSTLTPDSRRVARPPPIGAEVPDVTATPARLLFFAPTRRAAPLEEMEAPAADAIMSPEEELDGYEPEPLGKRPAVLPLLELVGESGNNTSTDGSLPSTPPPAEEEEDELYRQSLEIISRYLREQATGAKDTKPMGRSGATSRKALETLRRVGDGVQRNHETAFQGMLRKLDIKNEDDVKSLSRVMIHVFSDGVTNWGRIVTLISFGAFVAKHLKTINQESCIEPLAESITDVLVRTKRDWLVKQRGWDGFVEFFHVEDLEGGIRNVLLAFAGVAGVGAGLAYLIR
Mcl1 Bid PPI = Mcl-1/Bid interaction inhibition. Q07820. TR-FRET Mcl-1/Bid-Dy647 peptide binding, 1536-well. inhibition, % at 21.7 µM. 0.97% of 220,000 active;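 active = compounds that cut the binding signal by more than half at the single screening dose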;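 note: His-tagged Mcl-1 with europium anti-His antibody binding Bid BH3 peptide; 0% = Mcl-1 plus peptide wells and 100% = peptide-only wells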
Bim-Mcl-1 = inhibitors of Bim-Mcl-1 interaction, human | 0.1% of 190,000 active | inhibition, % at 10 µM | AID 1009 | Q07820 | Bead-based flow cytometry, Bim peptide-Mcl-1 binding; in the data active = inhibition above about 40%;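 note: 0% = no compound tracer wells and 100% = peptide blocker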
MCL1-BIM inh = inhibitors of human MCL1 binding to BIM-BH3 peptide. Q07820. GST-MCL1 / FITC-Bim-BH3 fluorescence polarization. inhibition, % at 10.9 µM. 0.68% of 320,000 active;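 active = inhibition above the mean inhibition of all tested compounds plus 3 SD, set per campaign, cut at about 40% in these data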;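 note: 0% = DMSO wells and 100% = unlabeled Bim-BH3 peptide control; higher means more loss of mP so more displacement of Bim peptide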
EBV gp42 block = blocks Epstein-Barr virus glycoprotein 42 binding; Q1HVG2; Fluorescence polarization binding assay, mP read-out; inhibition, % (tested at 21.74 µM); 0.42% of 220,000 active; in the data active = inhibition above about 50%
Target sequence (Q1HVG2 whole entry, looked up): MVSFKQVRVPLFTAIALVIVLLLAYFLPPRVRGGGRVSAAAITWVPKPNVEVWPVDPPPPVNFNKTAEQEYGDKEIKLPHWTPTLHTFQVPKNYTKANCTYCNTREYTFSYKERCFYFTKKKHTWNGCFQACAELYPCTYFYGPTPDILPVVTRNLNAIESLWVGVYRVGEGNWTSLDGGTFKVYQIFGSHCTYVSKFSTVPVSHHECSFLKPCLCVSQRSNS
RBBP9 inhibitor = blocks human serine hydrolase RBBP9; O75884; recombinant RBBP9, FP-Rh probe fluorescence polarization; inhibition, % at 7.94 µM; 0.2% of 220,000 active; AID 1515;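 active = inhibition above the campaign mean of all tested compounds plus 3 SD, cut at about 14% in these data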;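 note: plate controls were DMSO wells with RBBP9 for no effect and wells lacking RBBP9 protein for full effect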
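Test system: recombinant human RBBP9; Timing: 30 min then 45 min, 25 °C; Detection: fluorescence polarization; Control set: RBBP9 with DMSO as uninhibited control, no-protein wells as full inhibition; Compound dosing: one concentration, 7.94 µM nominal, 0.794% DMSO; Probe or stimulus: FP-Rh activity-based probe, 375 nM before mixing.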
* marks the source's active call; other numbers are inactive results; · = no result given. Sampled rows, rich in hits. Any-hit rate of the full collection: about 2.2%.

SMILES	Mcl1 Noxa PPI	Mcl1 Bid PPI	Bim-Mcl-1	MCL1-BIM inh	EBV gp42 block	RBBP9 inhibitor
Cc1c([N+](=O)[O-])c(C(=O)Nc2ccc3c(c2)OCCO3)nn1C	0	73*	0	7	-9	2
CCn1c(C)cc(/C=C2\NC(=O)N(Cc3ccc(Cl)cc3)C2=O)c1C	83*	90*	0	8	-10	-3
COc1ccccc1C1C=C(c2ccc(Cl)cc2)Nc2nc(N3C(=O)CCC3=O)nn21 (configuration not stated)	8	-23	-5	19	-8	-9
Cc1cc(NC(=O)c2cc3cccc([N+](=O)[O-])c3[nH]2)ccc1F	54*	-2	·	-8	-11	3
O=C(OCc1cc(=O)n2c(n1)sc1ccccc12)c1ccc(O)cc1	27	30	0	9	24	-18
Cc1ccc(S(=O)(=O)N(C)C)cc1NC(=O)COC(=O)Cc1ccsc1	·	·	·	-6	·	·
CNc1nc2ccccc2n1/N=C/c1cccc(OC)c1OC	12	-16	57*	-1	-10	0
O=C(O)c1ccccc1C(=O)c1ccc(Br)s1	54*	-20	1	-1	-8	-10
O=C(O)COc1ccc(/C=N/NC(=O)c2ccc(-c3csc(Nc4ccc(Cl)cc4)n3)cc2)cc1	88*	95*	·	·	92*	2
Cc1cc(C)c2c(=O)[nH]c(SCC(=O)c3ccc(F)c(C)c3)nc2n1	-225	59*	-6	-4	-15	-2
COc1ccccc1C(=O)Nc1nc2ccccc2s1	·	·	·	-4	·	·
CCN(CC)C(=O)c1sc2nc(N3CCOCC3)c3c(c2c1N)CCCC3	59*	-25	-1	11	-5	2
COc1cc(/C=N/n2c(-c3n[nH]c4c3CCC4)n[nH]c2=S)ccc1O	2	-115	·	-15	-10	-4
O=C(COC(=O)C1COc2ccccc2O1)NC(=O)NC1CCCC1 (configuration not stated)	15	-10	-3	7	-4	-2
O=C(Nc1nccs1)c1cccc(N2C(=O)c3cccc4c([N+](=O)[O-])ccc(c34)C2=O)c1	93*	101*	0	47*	20	1
CC(=O)c1ccc(N2CCN(C(=O)c3ccc4c(c3)OCO4)CC2)cc1	·	·	·	-4	·	·
CCOc1ccc(NC(=O)CC2C(=O)N(c3ccc(OC)cc3)C(=S)N2Cc2ccccn2)cc1 (configuration not stated)	10	82*	0	1	1	-4
CCC(=O)c1ccc(OCC(=O)OC(C)C(=O)N2CCc3ccccc32)cc1 (configuration not stated)	·	·	·	0	·	·
O=C(CSc1nnc2c(n1)[nH]c1ccccc12)Nc1ccc2c(c1)OCO2	83*	45	-5	13	25	-7
Cc1ccc(N/C=C/c2onc(C)c2[N+](=O)[O-])cc1	-4	-56	·	-125	-14	-1
COc1ccc(CNC(=O)COC(=O)c2cc(-c3ccco3)nc3ccccc23)cc1	89*	9	-1	·	15	-5
COc1ccc(NC(=O)CSc2ncccn2)cc1S(=O)(=O)N1CCCCC1	·	·	·	9	·	·
O=C(CN(C(=O)CNC(=O)c1ccco1)c1ccc2c(c1)OCO2)NC1CCCCC1	16	83*	1	-4	-7	-9
O=S(=O)(c1ccc(-c2nnco2)cc1)N1CCCCC1	·	·	·	-6	·	·
S=C(Nc1cccc2ccccc12)NC1CCCCC1	25	-24	-3	4	1	4
SMILES	Mcl1 Noxa PPI	Mcl1 Bid PPI	Bim-Mcl-1	MCL1-BIM inh	EBV gp42 block	RBBP9 inhibitor
COc1ccccc1NC(=O)C1CCN(S(=O)(=O)c2ccc3c(c2)NC(=O)CO3)CC1	·	·	·	14	·	·
CC(=O)N1CCc2cc(S(=O)(=O)NC(Cc3ccccc3)C(=O)NC3CCCCCC3)ccc21 (configuration not stated)	103*	99*	-4	6	0	3
CN(c1ccc(F)cc1)S(=O)(=O)c1ccc2[nH]cc(C(=O)O)c(=O)c2c1	12	58*	0	4	-7	-9
CC(C)Nc1nc(NC(C)C)nc(SCC(N)=O)n1	7	-20	1	-6	-1	-8
O=c1oc2ccccc2c(O)c1/C=N/c1ncccn1	·	·	·	-6	·	·
Nc1ccc(C(=O)OCCc2ccccc2)cc1	·	·	·	3	·	·
Cc1cc(/C=c2\sc3nc4ccccc4n3c2=O)c(C)n1-c1ccc(C(=O)O)cc1	65*	-12	0	·	7	-4
Cc1cc(C)cc(C(=O)OCC(=O)N2CCCCCC2)c1	·	·	·	-7	·	·
Cc1ccc(-c2nnc(SCC(=O)N/N=C/c3ccc(C)s3)n2-c2ccc(C)cc2)cc1	23	97*	-5	-6	-1	-2
O=S(=O)(Nc1cc(Sc2ncn[nH]2)c(O)c2ccccc12)c1ccccc1	83*	18	4	·	-17	8
CCN(CC)C(=O)C1CCCN(c2ccc([N+](=O)[O-])cc2/C=N/NC(=O)c2cccc([N+](=O)[O-])c2)C1 (configuration not stated)	33	63*	0	7	-21	-3
NCCCC[C@@H]1NC(=O)c2cc([N+](=O)[O-])cc(I)c2SC[C@@H](C(N)=O)NC(=O)[C@H](Cc2ccc(O)cc2)NC1=O	54*	30	-2	6	-7	-8
CCCCCCCC(=O)N/N=C/c1ccc([N+](=O)[O-])o1	17	3	-4	14	-15	0
Cc1nn(CCc2nn[nH]n2)c2nc(-c3ccc(C4CCCCC4)cc3)cc(C(F)(F)F)c12	-45	59*	0	6	7	-9
O=C(CN(Cc1ccc(F)cc1)C(=O)CNS(=O)(=O)c1ccccc1)NCC1CCCO1 (configuration not stated)	·	·	·	-2	·	·
CCOc1cc(/C=N\NC(N)=O)cc(Br)c1OC(C)C	16	-8	-5	-3	15	-7
COC(=O)C(Cc1csc2ccc(Cl)cc12)NC(=O)c1ccc(Cl)cc1 (configuration not stated)	45	82*	·	9	3	-12
COc1ccc(CCNC(=O)CCCN2C(=O)c3ccccc3C2=O)cc1OC	-2	62*	-3	-3	-19	-10
COc1ccc(C(=O)C2C(c3ccc(-c4ccccc4[N+](=O)[O-])o3)NC(=O)NC2(O)C(F)(F)F)cc1 (configuration not stated)	57*	10	-4	6	-3	9
CN(CC(=O)Nc1ccc(Cl)cc1)C(=O)CNC(=O)c1ccc(Br)o1	·	·	·	2	·	·
O=C(N/N=C/c1ccccc1)c1ccc(CN2C(=O)c3cccc4cccc2c34)cc1	32	24	-3	-34	-88	-19
CNc1ccc(Br)cc(C(=O)/C=C/c2cccc(Cl)c2Cl)c1=O	106*	92*	0	·	39	-5
Cc1cccc(C2Nc3cccc4cccc(c34)N2)c1	·	·	·	34	·	·
COc1cc(/C=C2/NC(=O)N(c3cccc(Cl)c3)C2=O)ccc1O	59*	-1	10	11	5	-8
O=C1C2C3C=CC(CC3)C2C(=O)N1c1ccc(F)cc1 (configuration not stated)	·	·	·	3	·	·
